Assay results gathered from unrelated publications.
Lines come from different studies, so protocols differ.
Target: Serine/threonine-protein kinase Chk1 (CHEK1, Homo sapiens, UniProt O14757)
Sequence (O14757 1-476, as in one of the studies): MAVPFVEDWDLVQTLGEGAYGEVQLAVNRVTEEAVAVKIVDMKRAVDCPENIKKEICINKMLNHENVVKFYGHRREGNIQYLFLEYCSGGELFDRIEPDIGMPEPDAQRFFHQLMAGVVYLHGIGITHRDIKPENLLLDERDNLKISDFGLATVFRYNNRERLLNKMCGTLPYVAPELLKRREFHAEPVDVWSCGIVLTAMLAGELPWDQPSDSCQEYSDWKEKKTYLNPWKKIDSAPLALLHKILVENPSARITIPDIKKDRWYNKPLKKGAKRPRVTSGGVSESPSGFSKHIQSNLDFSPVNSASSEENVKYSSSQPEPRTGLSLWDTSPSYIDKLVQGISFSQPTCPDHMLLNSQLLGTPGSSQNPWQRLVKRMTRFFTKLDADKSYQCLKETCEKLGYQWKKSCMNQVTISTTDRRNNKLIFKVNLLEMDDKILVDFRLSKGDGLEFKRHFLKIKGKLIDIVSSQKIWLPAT

SMILES	read-out	method	tested at	remaining binding [%]
CCc1ccccc1C(=O)Nc1n[nH]c2c(C)c(F)c(C3C(C#N)=C(C)N(C)C(C)=C3C#N)cc12	cell-free assay	competition with immobilised ligand	1 µM	91
COc1cnc(Nc2cccc(S(N)(=O)=O)c2)nc1N1CCN(c2ccccc2)C(=O)C1	binding	competition with immobilised ligand	1 µM	100
CN(CCCC(F)(F)F)c1nccc(-c2cnn3ncccc23)n1	binding		1 µM	100
COc1ncc2cc3ccccc3nc2c1C#N	cell-free assay	competition with immobilised ligand	5 µM	100
O=C(NCCCN1CCOCC1)c1ccc(Nc2nccc(-c3cc4ccccc4s3)n2)cc1	binding	competition with immobilised ligand	1 µM	100
O=C(NCC1CCOCC1)c1n[nH]cc1NC(=O)c1c(F)cccc1F	binding	competition with immobilised ligand	1 µM	100
CNC(=O)c1ccc(Nc2ncc(C(F)(F)F)c(NCc3nccnc3N(C)S(C)(=O)=O)n2)cc1	cell-free assay	competition with immobilised ligand	0.1 µM	100
c1cnn2ncc(-c3ccnc(N4CCC45COC5)n3)c2c1	binding		1 µM	89
O=C(c1ccc(Nc2ncc(Cl)c(-c3cc4ccccc4s3)n2)cc1)N1CCC(N2CCCC2)CC1	binding	competition with immobilised ligand	1 µM	54
CCN1CCN(Cc2ccc(C(=O)Nc3ccc(C)c(Oc4ccc5c(c4)CC(=O)N5)c3)cc2C(F)(F)F)CC1	binding	competition with immobilised ligand	1 µM	100
CC(C)CC(=O)N1CCc2nc(-c3ccc(Br)cc3)nc(N(C)Cc3ccccc3)c2C1	cell-free assay	competition with immobilised ligand	0.1 µM	100
CN(C)c1nccc(-c2cnn3ncccc23)n1	binding		1 µM	100
O=C(NCCCC1CCCCC1)c1ccc(CNC(=O)c2cnn(-c3ccccc3)c2C(F)(F)F)cc1	cell-free assay	competition with immobilised ligand	0.1 µM	100
C[C@H]1CCN(c2nccc(-c3cnn4ncccc34)n2)C1	binding		1 µM	76
CC(=O)c1c(NS(C)(=O)=O)c2cc(-c3ccc(Cl)cc3)c(-c3ccc(Cl)cc3Cl)nc2n(C)c1=O	cell-free assay	competition with immobilised ligand	1 µM	100
Nc1ncc2c(n1)-c1c([nH]c3ccc(C#CC4CC4)cc13)CCCC2	binding	competition with immobilised ligand	1 µM	97
Cc1cnn2ncc(-c3ccnc(N(C)C)n3)c2c1	binding		1 µM	100
O=C(c1ccc(Nc2nccc(-c3cc4ccccc4s3)n2)cc1)N1CCC(N2CCCC2)CC1	binding	competition with immobilised ligand	1 µM	100
c1cncc(-c2cccc(Nc3nccc(NC4CCCCC4)n3)c2)c1	binding	competition with immobilised ligand	10 µM	94
Cc1nc(C2CCN(C(=O)c3ccc(OC(F)(F)F)cc3N)CC2)c2ncc(N3CCN(C)CC3)cc2n1	cell-free assay	competition with immobilised ligand	1 µM	100
N[C@H]1CCN(c2nccc(-c3cnn4ncccc34)n2)C1	binding		1 µM	100
C[C@@H]1CN(c2ccc3ncc(-c4ccc5[nH]nc(C6CC6)c5c4)n3n2)C[C@H](C)O1	binding	competition with immobilised ligand	50 nM	91
CCCCN(CCCC)C(=O)CN1C[C@H](c2cc(OC)c3c(c2)OCO3)[C@@H](C(=O)O)[C@@H]1CC(C)(C)CCC	cell-free assay	competition with immobilised ligand	1 µM	100
